# From ChEMBL document CHEMBL3351588, “Design, synthesis and biological evaluation of N-alkyl or aryl substituted isoindigo derivatives as potential dual cyclin-dependent kinase 2 (CDK2)/glycogen synthase kinase 3β (GSK-3β) phosphorylation inhibitors” (Eur J Med Chem, 2014)
# Active and inactive are the calls of the source. The rule behind the calls is not given here.
# Tests used:
# [1] = Cytotoxicity against human VEC cells after 48 hrs by SRB assay; assay type: cell-based
# Summary of the method: (§1)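 Cells seeded at 5 × 10³ per well and allowed to attach for 12 h, then exposed to a range of drug concentrations in their own medium for 48 h. Fixed with ice-cold TCA for 1 h at 4 °C, washed, then stained with 0.4% SRB for 30 min at room temperature. IC50 is the mean of three independent experiments.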
# K562 [2] = assay: Induction of cell cycle arrest in human K562 cells assessed as accumulation at S phase at 30 uM after 24 hrs by propidium iodide staining based flow cytometry (reference value: 44.90%); assay type: functional
# K562 [3] = assay: Induction of cell cycle arrest in human K562 cells assessed as accumulation at G2/M phase at 30 uM after 24 hrs by propidium iodide staining based flow cytometry (reference value: 18.96%); assay type: functional
# K562 [4] = assay: Induction of apoptosis in human K562 cells assessed as viable cells level at 10 uM after 48 hrs by Annexin V-FITC/propidium iodide staining based flow cytometry (reference value: 99.21%); assay type: functional
# Summary of the method: (§2)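 K562 cells exposed for 24 h or 48 h to 0, 5.0, 10.0, 15.0, 20.0 or 30.0 µM; vehicle DMSO 0.5% v/v. Cells stained with FITC-Annexin V, then counterstained with PI, and analysed by FACScan flow cytometry. Quadrants: Annexin V−/PI− viable; Annexin V+/PI− early apoptotic; Annexin V+/PI+ late apoptotic/necrotic.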
# K562 [5] = assay: Induction of cell morphological changes in human K562 cells assessed as nuclei compaction at 5 to 30 uM after 24 hrs by Hoechst 33342/propidium iodide staining based inverted fluorescence microscopy; assay type: functional
# Summary of the method: (§3)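 Cells treated for 24 h with 5.0–30.0 μM or with 0.5% DMSO, then collected and washed with PBS. Stained with Hoechst 33342 (5.0 μg/mL, 10 min, 37 °C), then with PI (10.0 μg/mL, 10 min, room temperature, dark). Nuclei scored by fluorescence microscopy as condensed/bright, fragmented, or PI-positive.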
# K562 [6] = assay: Induction of apoptosis in human K562 cells assessed as necrotic cells level at 30 uM after 48 hrs by Annexin V-FITC/propidium iodide staining based flow cytometry (reference value: 0.01%); assay type: functional; summary of the method: as §2
# K562 [7] = assay: Induction of apoptosis in human K562 cells assessed as late apoptotic cells level at 10 uM after 24 hrs by Annexin V-FITC/propidium iodide staining based flow cytometry (reference value: 0.79%); assay type: functional; summary of the method: as §2
# K562 [8] = assay: Induction of cell cycle arrest in human K562 cells assessed as accumulation at S phase at 10 uM after 24 hrs by propidium iodide staining based flow cytometry (reference value: 44.90%); assay type: functional
# HeLa = assay: Cytotoxicity against human HeLa cells after 48 hrs by SRB assay; assay type: functional, cell-based; summary of the method: as §1
# K562 [9] = assay: Induction of apoptosis in human K562 cells assessed as necrotic cells level at 20 uM after 24 hrs by Annexin V-FITC/propidium iodide staining based flow cytometry (reference value: 0.0%); assay type: functional; summary of the method: as §2
# K562 [10] = assay: Induction of apoptosis in human K562 cells after 24 hrs by Annexin V-FITC/propidium iodide staining based flow cytometry; assay type: functional, cell-based; summary of the method: as §2
# K562 [11] = assay: Induction of apoptosis in human K562 cells assessed as viable cells level at 30 uM after 24 hrs by Annexin V-FITC/propidium iodide staining based flow cytometry (reference value: 97.64%); assay type: functional; summary of the method: as §2
# K562 [12] = assay: Induction of cell cycle arrest in human K562 cells assessed as accumulation at G0/G1 phase at 5 uM after 24 hrs by propidium iodide staining based flow cytometry (reference value: 36.14%); assay type: functional
# [13] = target: Glycogen synthase kinase-3 beta (Homo sapiens) (UniProt P49841); assay: Inhibition of GSK3beta Ser9 phosphorylation in human K562 cells at 5 to 30 uM after 24 hrs by Western blotting method; assay type: cell-based
# Sequence of Glycogen synthase kinase-3 beta (Homo sapiens) (P49841 whole entry, looked up): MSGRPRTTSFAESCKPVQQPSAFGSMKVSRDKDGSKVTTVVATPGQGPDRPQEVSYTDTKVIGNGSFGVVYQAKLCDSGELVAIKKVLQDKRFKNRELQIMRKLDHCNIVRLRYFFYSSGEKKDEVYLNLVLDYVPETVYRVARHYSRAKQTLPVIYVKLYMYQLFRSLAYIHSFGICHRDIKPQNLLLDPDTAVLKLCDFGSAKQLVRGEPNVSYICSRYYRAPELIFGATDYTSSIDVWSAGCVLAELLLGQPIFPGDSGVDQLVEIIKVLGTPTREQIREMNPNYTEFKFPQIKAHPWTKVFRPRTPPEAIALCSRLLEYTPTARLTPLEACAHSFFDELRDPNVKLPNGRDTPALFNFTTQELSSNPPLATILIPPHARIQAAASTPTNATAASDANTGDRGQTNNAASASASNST
# K562 [14] = assay: Induction of apoptosis in human K562 cells assessed as early apoptotic cells level at 5 uM after 48 hrs by Annexin V-FITC/propidium iodide staining based flow cytometry (reference value: 0.24%); assay type: functional; summary of the method: as §2
# K562 [15] = assay: Induction of cell cycle arrest in human K562 cells assessed as reduction in accumulation at G0/G1 phase after 24 hrs by propidium iodide staining based flow cytometry; assay type: functional
# K562 [16] = assay: Induction of apoptosis in human K562 cells assessed as viable cells level at 5 uM after 48 hrs by Annexin V-FITC/propidium iodide staining based flow cytometry (reference value: 99.21%); assay type: functional; summary of the method: as §2
# K562 [17] = assay: Induction of apoptosis in human K562 cells assessed as late apoptotic cells level at 10 uM after 48 hrs by Annexin V-FITC/propidium iodide staining based flow cytometry (reference value: 0.54%); assay type: functional; summary of the method: as §2
# K562 [18] = assay: Induction of apoptosis in human K562 cells assessed as necrotic cells level at 10 uM after 48 hrs by Annexin V-FITC/propidium iodide staining based flow cytometry (reference value: 0.01%); assay type: functional; summary of the method: as §2
# K562 [19] = assay: Induction of cell morphological changes in human K562 cells assessed as chromatin condensation at 5 to 30 uM after 24 hrs by Hoechst 33342/propidium iodide staining based inverted fluorescence microscopy; assay type: functional; summary of the method: as §3
# K562 [20] = assay: Induction of apoptosis in human K562 cells assessed as early apoptotic cells level at 5 uM after 24 hrs by Annexin V-FITC/propidium iodide staining based flow cytometry (reference value: […]); assay type: functional
# K562 [21] = assay: Induction of cell cycle arrest in human K562 cells assessed as accumulation at G0/G1 phase at 20 uM after 24 hrs by propidium iodide staining based flow cytometry (reference value: 36.14%); assay type: functional
# K562 [22] = assay: Induction of apoptosis in human K562 cells assessed as early apoptotic cells level at 15 uM after 24 hrs by Annexin V-FITC/propidium iodide staining based flow cytometry (reference value: […]); assay type: functional
# K562 [23] = assay: Induction of cell cycle arrest in human K562 cells assessed as accumulation at G2/M phase at 20 uM after 24 hrs by propidium iodide staining based flow cytometry (reference value: 18.96%); assay type: functional
# MGC-803 = assay: Cytotoxicity against human MGC803 cells after 48 hrs by SRB assay; assay type: functional, cell-based; details: MGC-803, 48 h; summary of the method: as §1
# K562 [24] = assay: Induction of apoptosis in human K562 cells assessed as late apoptotic cells level at 30 uM after 24 hrs by Annexin V-FITC/propidium iodide staining based flow cytometry (reference value: 0.79%); assay type: functional; summary of the method: as §2
# K562 [25] = assay: Induction of cell cycle arrest in human K562 cells assessed as accumulation at S phase at 5 uM after 24 hrs by propidium iodide staining based flow cytometry (reference value: 44.90%); assay type: functional
# K562 [26] = assay: Induction of cell cycle arrest in human K562 cells assessed as reduction in accumulation at G2/M phase after 24 hrs by propidium iodide staining based flow cytometry; assay type: functional
# K562 [27] = assay: Induction of apoptosis in human K562 cells assessed as necrotic cells level at 15 uM after 48 hrs by Annexin V-FITC/propidium iodide staining based flow cytometry (reference value: 0.01%); assay type: functional; summary of the method: as §2
# K562 [28] = assay: Induction of cell cycle arrest in human K562 cells assessed as accumulation at S phase at 20 uM after 24 hrs by propidium iodide staining based flow cytometry (reference value: 44.90%); assay type: functional
# K562 [29] = assay: Induction of cell cycle arrest in human K562 cells assessed as accumulation at G2/M phase at 10 uM after 24 hrs by propidium iodide staining based flow cytometry (reference value: 18.96%); assay type: functional
structure (smiles),measurement,setting,value
COc1ccc(N2C(=O)/C(=C3/C(=O)Nc4ccccc43)c3ccccc32)cc1,IC50,[1],> 200 µM
same,Activity,K562 [2],62.77%
same,Activity,K562 [3],11.8%
same,Activity,K562 [4],96.91%
same,Activity,K562 [5],Active
same,Activity,K562 [6],1.3%
same,Activity,K562 [7],2.45%
same,Activity,K562 [8],50.88%
same,IC50,HeLa,166 µM
same,Activity,K562 [9],0.01%
same,Activity,K562 [10],Dose-dependent effect
same,Activity,K562 [11],56.98%
same,Activity,K562 [12],37.16%
same,inhibition,[13],Dose-dependent effect
same,Activity,K562 [14],1.46%
same,Activity,K562 [15],Dose-dependent effect
same,Activity,K562 [16],97.78%
same,Activity,K562 [17],1.39%
same,Activity,K562 [18],0.02%
same,Activity,K562 [19],Active
same,Activity,K562 [20],2.25%
same,Activity,K562 [21],32.01%
same,Activity,K562 [22],5.34%
same,Activity,K562 [23],11.65%
same,IC50,MGC-803,122 µM
same,Activity,K562 [24],20.02%
same,Activity,K562 [25],46.03%
same,Activity,K562 [26],Dose-dependent effect
same,Activity,K562 [27],0.02%
same,Activity,K562 [28],56.34%
same,Activity,K562 [29],14.31%
